In ChEMBL document CHEMBL1136012, “Synthesis and structure-activity relationships of novel 7-substituted 1,4-dihydro-4-oxo-1-(2-thiazolyl)-1,8-naphthyridine-3-carboxylic acids as antitumor agents. Part 1” (J Med Chem, 2002):
In brackets after ≈: the same amount, converted by molar mass. Values belong to the compound of their own block, whether it stands above or below them.

How the values were obtained:
P388 [1] = assay: Cytotoxic activity of compound against Murine P388 Leukemia; type: functional, cell-based, Mus musculus
Outline: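 Murine P388 cells were cultured in EMEM with 10% FBS, 2 mM glutamine, 50 units/mL penicillin and 50 μg/mL streptomycin. They were seeded at (1–2) × 10^4 cells/mL without preincubation and exposed to varying concentrations for 72 h at 37 °C, 5% CO2. MTT was then added for 4 h, formazan dissolved in DMSO and read at 570/690 nm.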

P388 [2] = assay: […] antitumor activity f compound against P388 leukemia cells at a dose of […] mg/kg; type: functional, Mus musculus
P388 [3] = assay: […] antitumor activity of compound against P388 leukemia cells at a dose of 3.13 mg/kg; type: functional, Mus musculus
Outline: (§1)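 In vivo study: BDF1 mice received 10^6 P388 leukemia cells ip as diluted ascites fluid. Test compounds were suspended in 0.4% CMC and given ip on days 1 and 5 after implantation, with seven mice per group. The endpoint is T/C% = median survival time of the treated group / median survival time of controls × 100.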

P388 [4] = assay: […] antitumor activity of compound against P388 leukemia cells at a dose of 50 mg/kg; type: functional, Mus musculus; outline: as §1
P388 [5] = assay: In vitro antitumor activity of compound against P388 leukemia cells at a dose of […] mg/kg; type: functional, Mus musculus; design: concentration or dose not given beside the values
A-427 = assay: Cytotoxic activity of compound against A-427 lung human tumor cell line; type: functional, cell-based
Outline: (§2)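 Cells were kept in EMEM with 10% FBS, 2 mM glutamine, NEAA and 1 mM sodium pyruvate. They were seeded at (1–2) × 10^4 cells/mL and preincubated for 24 h. They were then exposed to graded concentrations for 72 h at 37 °C in 5% CO2. MTT was added for a further 4 h and the formazan dissolved in DMSO, with absorbance at 570/690 nm.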

[6] = Cytotoxic activity of compound against AZ-521 stomach human tumor cell line; type: functional
Outline: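 AZ-521 cells were grown in EMEM with 10% FBS, 2 mM glutamine and NEAA. They were plated at (1–2) × 10^4 cells/mL and preincubated for 24 h, then treated with a range of concentrations for 72 h at 37 °C, 5% CO2. After a 4 h MTT step, the formazan was dissolved in DMSO and read at 570 nm (reference 690 nm).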

DNA topoisomerase II = DNA topoisomerase II (Homo sapiens, UniProt P11388+Q02880); assay: Inhibitory activity in a DNA cleavage assay using HeLa DNA topoisomerase II yielding its effective concentration; type: protein assay
G-361 = assay: Cytotoxic activity of compound against G-361 melanoma human tumor cell line; type: functional, cell-based
Outline: (§3)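 Culture was in McCoy's 5A with 10% FBS. Cells were seeded at (1–2) × 10^4 cells/mL, preincubated for 24 h, then incubated with various concentrations for 72 h at 37 °C under 5% CO2. MTT was added for 4 h and the formazan dissolved in DMSO, with A570 read against 690 nm.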

HT-29 = assay: Cytotoxic activity of compound against HT-29 colon human tumor cell line; type: functional, cell-based; outline: as §3
[7] = Cytotoxic activity of compound against SCaBER bladder squamous human tumor cell line; type: functional, cell-based; outline: as §2
SK-OV-3 = assay: Cytotoxic activity of compound against SK-OV-3 ovary human tumor cell line; type: functional, cell-based; settings: SK-OV-3, Female gonad
Outline: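 SK-OV-3 cells were maintained in McCoy's 5A with 15% FBS. After seeding at (1–2) × 10^4 cells/mL and 24 h preincubation, wells received graded concentrations for 72 h at 37 °C, 5% CO2. A 4 h MTT incubation followed, with DMSO solubilization and absorbance at 570/690 nm.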

P388 [8] = assay: […] antitumor activity of compound against P388 leukemia cells at a dose of 6.25 mg/kg; type: functional; settings: Mus musculus; outline: as §1
[9] = Mus musculus, P388, read-out: IC50

Compound: COc1ccccc1N1CCN(c2nc3c(cc2F)c(=O)c(C(=O)O)cn3-c2nccs2)CC1.Cl
- IC50 (P388 [1]; [9]): > 1 µg/mL

Compound: Cl.O=C(O)c1cn(-c2nccs2)c2nc(N3CCC(O)C3)c(F)cc2c1=O (stereo not drawn)
- IC50 (P388 [1]; [9]): 0.036 µg/mL
- T/C (P388 [2]): 175%
- T/C (P388 [3]): 138%
- T/C (P388 [4]): 225%

Compound: C[C@H]1CN(c2nc3c(cc2F)c(=O)c(C(=O)O)cn3-c2nccs2)C[C@@H]1N.Cl
- IC50 (P388 [1]; [9]): 0.011 µg/mL
- T/C (P388 [5]): 175%
- T/C (P388 [3]): 138%
- T/C (P388 [4]): 238%

Compound: Cl.NC1CCN(c2nc3c(cc2F)c(=O)c(C(=O)O)cn3-c2nccs2)CC1
- IC50 (P388 [1]; [9]): 1.63 µg/mL

- IC50 (DNA topoisomerase II): > 200 µg/mL
Compound: Cl.NC1CCN(c2nc3c(cc2F)c(=O)c(C(=O)O)cn3-c2nccs2)C1 (stereo not drawn)
- IC50 (A-427): 0.22 µg/mL
- IC50 [6]: 0.35 µg/mL
- IC50 (G-361): 0.39 µg/mL
- IC50 (HT-29): 1.2 µg/mL
- IC50 (P388 [1]; [9]): 0.021 µg/mL
- T/C (P388 [5]): 213%
- T/C (P388 [3]): 150%
- T/C (P388 [4]): >375%
- IC50 [7]: 0.34 µg/mL
- IC50 (SK-OV-3): 0.93 µg/mL

Compound: Cl.NC1CCN(c2nc3c(cc2F)c(=O)c(C(=O)O)cn3C2CC2)C1 (stereo not drawn)
- IC50 (P388 [1]; [9]): 7.9 µg/mL

Compound: Cc1csc(-n2cc(C(=O)O)c(=O)c3cc(F)c(N4CCC(N)C4)nc32)n1.Cl (stereo not drawn)
- IC50 (P388 [1]; [9]): 0.051 µg/mL

Compound: Cl.NC1(CO)CCN(c2nc3c(cc2F)c(=O)c(C(=O)O)cn3-c2nccs2)C1 (stereo not drawn)
- IC50 (P388 [1]; [9]): 0.084 µg/mL

Compound: Cl.NCCSc1nc2c(cc1F)c(=O)c(C(=O)O)cn2-c1nccs1
- IC50 (P388 [1]; [9]): > 10 µg/mL

Compound: CISPLATIN
- T/C (P388 [3]; Mus musculus): 239%
- T/C (P388 [8]): 290%

Compound: C[C@@H]1CN(c2nc3c(cc2F)c(=O)c(C(=O)O)cn3-c2nccs2)C[C@@H]1N.Cl
- IC50 (P388 [1]; [9]): 0.057 µg/mL

Compound: Cl.N[C@H]1CN(c2nc3c(cc2F)c(=O)c(C(=O)O)cn3-c2nccs2)C[C@@H]1O
- IC50 (P388 [1]; [9]): 2.09 µg/mL

Compound: Cl.NC1C=CC[C@H]2CN(c3nc4c(cc3F)c(=O)c(C(=O)O)cn4-c3nccs3)C[C@@H]12 (stereo partly drawn)
- IC50 (P388 [1]; [9]): 0.15 µg/mL

Compound: Cl.NC1CCN(c2nc3c(cc2F)c(=O)c(C(=O)O)cn3-c2nc3ccccc3s2)C1 (stereo not drawn)
- IC50 (P388 [1]; [9]): 0.049 µg/mL

Compound: Cl.O=C(O)c1cn(-c2nccs2)c2nc(O)c(F)cc2c1=O
- IC50 (P388 [1]; [9]): > 10 µg/mL

Compound: COc1cnc(-n2cc(C(=O)O)c(=O)c3cc(F)c(N4CCC(N)C4)nc32)s1.Cl (stereo not drawn)
- IC50 (P388 [1]; [9]): 0.35 µg/mL

Compound: Cl.NCC1CN(c2nc3c(cc2F)c(=O)c(C(=O)O)cn3-c2nccs2)C[C@H]1Cl (stereo partly drawn)
- IC50 (P388 [1]; [9]): 0.156 µg/mL

Compound: CO[C@@H]1CN(c2nc3c(cc2F)c(=O)c(C(=O)O)cn3-c2nccs2)C[C@@H]1N.Cl
- IC50 (P388 [1]; [9]): 0.084 µg/mL

Compound: CO[C@H]1CN(c2nc3c(cc2F)c(=O)c(C(=O)O)cn3-c2nccs2)C[C@@H]1N.Cl (stereo in doubt; (S,S)-43j)
- IC50 (P388 [1]; p388): 0.023 µg/mL

Compound: CN1CC=C2CN(c3nc4c(cc3F)c(=O)c(C(=O)O)cn4-c3nccs3)CC21.Cl (stereo not drawn)
- IC50 (P388 [1]; [9]): 0.038 µg/mL

Compound: Cl.NC1CCN(c2cc3c(cn2)c(=O)c(C(=O)O)cn3-c2nccs2)C1 (stereo not drawn)
- IC50 (P388 [1]; [9]): > 1 µg/mL

Compound: CN(C)C1CCN(c2nc3c(cc2F)c(=O)c(C(=O)O)cn3-c2nccs2)C1.Cl (stereo not drawn)
- IC50 (P388 [1]; [9]): 0.057 µg/mL
- T/C (P388 [5]): 175%
- T/C (P388 [3]): 138%
- T/C (P388 [4]): 225%

Compound: Cl.NC1CCN(c2ncc3c(=O)c(C(=O)O)cn(-c4nccs4)c3n2)C1 (stereo not drawn)
- IC50 (P388 [1]; [9]): 0.047 µg/mL

Compound: Cl.NC1CCN(c2nc3c(cc2F)c(=O)c(C(=O)O)cn3-c2ccccc2)C1 (stereo not drawn)
- IC50 (P388 [1]; [9]): 2.4 µg/mL

Compound: Cl.O=C(O)c1cn(-c2nccs2)c2nc(N3CC4NCCOC4C3)c(F)cc2c1=O (stereo not drawn)
- IC50 (P388 [1]; [9]): > 1 µg/mL

Compound: Cl.NC1CCN(c2nc3c(cc2F)c(=O)c(C(=O)O)cn3-c2ncc(Cl)s2)C1 (stereo not drawn)
- IC50 (P388 [1]; [9]): 0.094 µg/mL

Compound: Cl.O=C(O)c1cn(-c2nccs2)c2nc(N3CC[C@H](O)C3)c(F)cc2c1=O
- IC50 (P388 [1]; [9]): 0.02 µg/mL

Compound: COc1cc([C@@H]2c3cc4c(cc3[C@@H](O[C@@H]3O[C@@H]5CO[C@@H](C)O[C@H]5[C@H](O)[C@H]3O)[C@H]3COC(=O)[C@H]23)OCO4)cc(OC)c1O [ETOPOSIDE]
- IC50 (A-427): 0.095 µg/mL (≈ 0.161 µM)
- IC50 [6]: 0.08 µg/mL (≈ 0.136 µM)
- IC50 (G-361): 0.28 µg/mL (≈ 0.476 µM)
- IC50 (P388 [1]; [9]): 0.0085 µg/mL (≈ 0.0144 µM)
- T/C (P388 [5]): 250%
- T/C (P388 [3]): 175%
- T/C (P388 [4]): >375%
- IC50 [7]: 0.31 µg/mL (≈ 0.527 µM)
- IC50 (SK-OV-3): 0.95 µg/mL (≈ 1.61 µM)

Compound: Cl.NC1CCN(c2nc3c(cc2F)c(=O)c(C(=O)O)nn3-c2nccs2)C1 (stereo not drawn)
- IC50 (P388 [1]; [9]): > 10 µg/mL

Compound: Cl.O=C(O)c1cn(-c2nccs2)c2nc(N3CC[C@@H](O)C3)c(F)cc2c1=O
- IC50 (P388 [1]; [9]): 0.065 µg/mL
